SMILES strings stand for the structures. Calls of active or inactive are those of the source. The calls are words filed in the database; no cut-off is given here.

One test concerns NCI-H322M. Nature of the test: Growth inhibition of human NCI-H322M cells. The class given is functional.
A further test deals with HT-29. Nature of the test: Growth inhibition of human HT-29 cells. The class given is functional.
The test system of the next test is HeLa. Nature of the test: Inhibition of bipolar spindle formation in human HeLa cells at 1 uM. The class given is functional, cell-based. In short, it runs like this:
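HeLa cells were grown in MEM with Earle's BSS, 10% FBS, sodium bicarbonate and pyruvate at 37°C in 5% CO2. They were exposed to compound in DMSO for 4 h, with 0.1% DMSO as carrier control. Cells were fixed in −20°C methanol and immunostained for tubulin, with DNA counterstained. Bipolar spindle formation was scored in 100 mitotic cells per condition.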

For the next test, the system named is ACHN. In words: Growth inhibition of human ACHN cells. Format: functional.
A further test relates to SF-295. Nature of the test: Growth inhibition of human SF295 cells. Format: functional.
Another test has as its system LOX IMVI. In words: Growth inhibition of human LOXIMVI cells. Format: functional.
A short description of test [1]: Inhibition of bipolar spindle formation in Strongylocentrotus purpuratus eggs. The class given is functional, Egg. In short, it runs like this: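 S. purpuratus eggs (gametes released with 0.5M KCl) were fertilized in artificial seawater with 2 mM 3-amino triazole and stripped of envelopes 20 min post-fertilization. They were then cultured with 0.1% DMSO or inhibitor at 100 nM–100 μM, fixed at first mitosis and stained for microtubules and DNA. 100 cells per condition were scored for bipolar spindles to derive EC50.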

The next test concerns COLO 205. Nature of the test: Growth inhibition of human COLO205 cells. Format: functional.
The subject of a further test is MOLT-4. In words: Growth inhibition of human MOLT4 cells. The class given is functional.
The next test relates to CAKI-1. In words: Growth inhibition of human Caki1 cells. The class given is functional.
The subject of the next test is HOP-62. Nature of the test: Growth inhibition of human HOP62 cells. The class given is functional.
A further test deals with SF-268. In words: Growth inhibition of human SF268 cells. Format: functional.
Another test concerns UO-31. Nature of the test: Growth inhibition of human UO31 cells. Format: functional.
Another test relates to HL-60(TB). Nature of the test: Growth inhibition of human HL-60(TB) cells. The class given is functional.
The subject of the next test is SK-MEL-5. In words: Growth inhibition of human SK-MEL-5 cells. The class given is functional.
The test system of another test is SK-OV-3. Nature of the test: Growth inhibition of human SKOV3 cells. The class given is functional.
The test system of the next test is U-251. In words: Growth inhibition of human U251 cells. Format: functional.
Another test deals with CCRF-CEM. Nature of the test: Growth inhibition of human CCRF-CEM cells. Format: functional.

A word on the GI50: it is the concentration that inhibits growth by half. The low end stands for greater sensitivity of the cells, the high end for lower sensitivity of the cells. By EC50 is commonly meant the concentration at which the effect is half-maximal. Read a low EC50 as greater potency. For the molecule `COc1ccc(C(SC[C@H](N)CO)(c2ccccc2)c2ccccc2)cc1`, the GI50 in the test with NCI-H322M was determined as 110 nM; with HT-29, 340 nM; in the test on ACHN, 490 nM; in the test on SF-295, 280 nM; in the test with LOX IMVI it was 490 nM; with COLO 205, 80 nM. For the same molecule, the GI50 with MOLT-4 turned out to be 280 nM; in the test on CAKI-1, 450 nM; in the test on HOP-62, 510 nM; in the test on SF-268, 110 nM; in the test with UO-31, 1100 nM; in the test with HL-60(TB), 190 nM. In addition, the GI50 in the test on SK-MEL-5 was found to be 60 nM; with SK-OV-3, 80 nM; in the test with U-251 it was 190 nM; with CCRF-CEM it was 100 nM. Besides, the inhibition entry in the test on HeLa was “Active”. In test [1], this molecule gave a concentration giving a half-maximal response (EC50) of 28000 nM.
